Measurements: paper PMC9401589 (Chembiochem, 2022)
“Also recorded” adds a separate entry of the source. Where two headings read alike, the source gives them in different places.

Assays:
A. thaliana seedlings = experiment: Seedling growth of A. thaliana; assay type: in vivo, Arabidopsis thaliana; settings: 7 days after germination, compared to control
Summary of the method: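 A. thaliana seedlings were grown with or without test compound and scored 7 days after germination for seedling morphology and root length (n≥18 seedlings). Each treatment was compared with the control by unpaired t-test.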

A. variabilis = experiment: Uptake assay: decrease of compound in supernatant of A. variabilis cultures; assay type: cell-based, Anabaena variabilis; settings: 250 μM applied; for change of compound amount in supernatant: over 48 h
[1] = tested on: Anabaena variabilis ATCC 29413; experiment: Bioactivity assay: growth of A. variabilis in presence of compound; assay type: cell-based; settings: for growth inhibition / bioactivity towards A. variabilis: 4 days of cultivation; for cell density (chlorophyll a content) compared to control: 250 μM, four-day cultivation; for concentration at which an effect on growth was visible: after 4 days of cultivation, tested 5-250 µM
Summary of the method: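 A. variabilis cultured in suspension with test compound at 250 μM for four days. Chlorophyll a content was then measured as the indicator of cell density and compared with untreated control cultures. Cultures were also inspected visually for growth.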

[2] = tested on: DAHP accumulation in A. variabilis cells; experiment: DAHP accumulation in treated A. variabilis cells; assay type: cell-based, Anabaena variabilis; settings: 250 μM, after 5 h of cultivation
Summary of the method: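 Anabaena variabilis cells were cultivated for 5 h with 250 μM test compound, alongside untreated control cells. Treated cells were then examined for intracellular DAHP accumulation as an in vivo sign of DHQS inhibition in the shikimate pathway.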

[3] = Quantification of compound in plant material via GC-MS; assay type: in vivo, Arabidopsis thaliana
[4] = target: T1, dehydroquinate synthase of Arabidopsis thaliana (AtDHQS) (Arabidopsis thaliana, UniProt Q8VYV7); experiment: DHQS activity assay; assay type: biochemical
T1 sequence (Q8VYV7 59-442): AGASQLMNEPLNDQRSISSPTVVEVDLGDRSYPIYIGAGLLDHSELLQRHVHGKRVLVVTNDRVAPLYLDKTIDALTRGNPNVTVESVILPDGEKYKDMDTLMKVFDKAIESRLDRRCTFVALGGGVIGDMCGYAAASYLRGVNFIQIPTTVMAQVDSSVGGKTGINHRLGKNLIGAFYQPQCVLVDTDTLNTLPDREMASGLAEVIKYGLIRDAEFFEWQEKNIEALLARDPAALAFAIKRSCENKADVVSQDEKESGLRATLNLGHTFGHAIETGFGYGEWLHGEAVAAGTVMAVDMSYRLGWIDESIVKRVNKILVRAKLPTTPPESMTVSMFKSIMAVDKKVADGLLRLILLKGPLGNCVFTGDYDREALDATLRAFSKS

[5] = target: T2, DHQS from A. variabilis (AvDHQS) (Trichormus variabilis, UniProt Q3M4V2); experiment: DHQS activity assay with A. variabilis enzyme; assay type: biochemical, Anabaena variabilis
T2 sequence (Q3M4V2 1-363): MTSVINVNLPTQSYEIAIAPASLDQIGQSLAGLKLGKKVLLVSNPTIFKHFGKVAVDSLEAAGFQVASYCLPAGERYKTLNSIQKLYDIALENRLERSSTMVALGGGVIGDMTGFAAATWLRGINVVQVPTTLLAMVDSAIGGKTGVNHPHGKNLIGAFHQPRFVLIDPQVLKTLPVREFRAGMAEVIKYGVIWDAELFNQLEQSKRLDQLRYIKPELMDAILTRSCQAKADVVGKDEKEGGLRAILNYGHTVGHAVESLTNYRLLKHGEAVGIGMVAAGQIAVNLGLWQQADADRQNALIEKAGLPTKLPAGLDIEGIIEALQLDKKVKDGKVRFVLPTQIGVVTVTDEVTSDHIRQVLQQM

fish = fish ref 2, 4; cited from earlier work

C[C@@H](O)[C@H](F)[C@@H](O)[C@H](O)C(=O)CO [5,7dd5FIh (3)]
effect on seedling growth / root length (A. thaliana seedlings): no statistical significant differences | change of compound amount in supernatant (A. variabilis): depletion | growth inhibition / bioactivity towards A. variabilis [1]: nor in growth inhibition | DAHP accumulation [2]: only very small amounts; also recorded: neither result in DAHP accumulation

O=C(CO)[C@@H](O)[C@H](O)[C@H](O)[C@H](O)CF [7d7FSh (2)]
medium concentration leading to saturation of intracellular accumulation ([3]; 7 d old seedlings): 130 µM | accumulation / import into Arabidopsis seedlings ([3]; seedlings germinated on media with 7d7FSh (130 or 260 µM)): comparable range to 7dSh (1) | IC50 [4]: 200 µM | effect on seedling growth / root length (A. thaliana seedlings): significantly affected the growth and morphology; also recorded: inhibited growth | initially applied compound retrieved in the supernatant (A. variabilis; after 24 h): none | change of compound amount in supernatant (A. variabilis): best among all tested compounds | cell density (chlorophyll a content) compared to control [1]: significantly reduced | growth inhibition / bioactivity towards A. variabilis [1]: inhibited growth | concentration at which an effect on growth was visible [1]: 100 µM | DAHP accumulation [2]: significantly higher amounts; also recorded: significantly elevated compared to 7dSh (1)

C[C@@H]1O[C@](O)(CO)[C@@H](O)[C@H](O)[C@H]1O [7dGh (5)]
relative activity in relation to 7dSh (1) (ratio of IC50 values) ([4]; IC50 7dSh : IC50 derivative, same enzyme series): ≈ 0.3 | effect on seedling growth / root length (A. thaliana seedlings): no statistical significant differences | change of compound amount in supernatant (A. variabilis): slight decrease; also recorded: small decrease | growth inhibition / bioactivity towards A. variabilis [1]: nor inhibitory impact on cell growth | DAHP accumulation [2]: only very small amounts; also recorded: neither DAHP accumulation

C[C@@H](O)[C@@H](O)[C@@H](O)[C@H](O)C(=O)CO [7dSh (1), 7‐deoxy‐sedoheptulose]
IC50 ([4]; IC50, AtDHQS, series [b] enzyme preparation): 85.5 µM | IC50 ([4]; IC50-value against isolated AtDHQS enzyme, range over both enzyme preparations): 85.5 to 144 µM | IC50 ([4]; IC50 of AtDHQS, approximate, as printed in discussion): ~100 µM | IC50 [5]: 23.3 µM | cytotoxic effects (fish): little | effect on seedling growth / root length (A. thaliana seedlings): significantly affected the growth and morphology | amount of initially applied substance detected in the supernatant (A. variabilis; after 48 h, ESI-MS): about 50% | cell density (chlorophyll a content) compared to control [1]: significantly reduced | concentration at which an effect on growth was visible [1]: 5 µM | DAHP accumulation [2]: significantly higher amounts

O=C(CO)[C@@H](O)[C@H](O)[C@H](O)[C@H](O)CO [Sedoheptulose, reference compound]
inhibitory effect on AtDHQS [4]: no inhibitory effect | IC50 ([4]; AtDHQS, series [a] enzyme preparation, 2.5 µM substrate, 2 nM enzyme, 29 °C): > 1000 µM
